Data published in ChEMBL document CHEMBL5357047, “The development of thymol-isatin hybrids as broad-spectrum antibacterial agents with potent anti-MRSA activity” (RSC Med Chem, 2024).
Values after ≈ are worked out from the molar mass of the structure shown.

Assays:
Type in all cases: functional
Staphylococcus aureus [1] = experiment: Antibacterial activity against clinically isolated Methicillin-resistant Staphylococcus aureus assessed as inhibition of bacterial growth at 50 uM measured after 48 hrs by agar well diffusion method; details: read-out: IZ
[2] = tested on: Staphylococcus epidermidis; experiment: Antibacterial activity against Staphylococcus epidermidis MTCC 435 assessed as inhibition of bacterial growth at 50 uM measured after 48 hrs by agar well diffusion method; details: read-out: IZ
Escherichia coli [3] = experiment: Antibacterial activity against clinically isolated Escherichia coli RBRJ013 assessed as inhibition of bacterial growth at 50 uM measured after 48 hrs by agar well diffusion method; details: read-out: IZ
Escherichia coli [4] = experiment: Antibacterial activity against Escherichia coli MTCC 119 assessed as inhibition of bacterial growth at 50 uM measured after 48 hrs by agar well diffusion method; details: read-out: IZ
Staphylococcus aureus [5] = experiment: Antibacterial activity against clinically isolated Staphylococcus aureus RBRJ010 assessed as inhibition of bacterial growth at 50 uM measured after 48 hrs by agar well diffusion method; details: read-out: IZ
Enterococcus faecalis [6] = experiment: Antibacterial activity against clinically isolated Enterococcus faecalis RBRJ015 assessed as inhibition of bacterial growth at 50 uM measured after 48 hrs by agar well diffusion method; details: read-out: IZ
Klebsiella pneumoniae [7] = experiment: Antibacterial activity against clinically isolated Klebsiella pneumoniae RBRJ019 assessed as inhibition of bacterial growth at 50 uM measured after 48 hrs by agar well diffusion method; details: read-out: IZ
Pseudomonas aeruginosa = experiment: Antibacterial activity against Pseudomonas aeruginosa MTCC 424 assessed as inhibition of bacterial growth at 50 uM measured after 48 hrs by agar well diffusion method; details: read-out: IZ
Klebsiella pneumoniae [8] = experiment: Antibacterial activity against clinically isolated Klebsiella pneumoniae RBRJ024 assessed as inhibition of bacterial growth at 50 uM measured after 48 hrs by agar well diffusion method; details: read-out: IZ
Escherichia coli [9] = experiment: Antibacterial activity against clinically isolated Escherichia coli RBRJ005 assessed as inhibition of bacterial growth at 50 uM measured after 48 hrs by agar well diffusion method; details: read-out: IZ
Staphylococcus aureus [10] = experiment: Antibacterial activity against Methicillin-resistant Staphylococcus aureus ATCC 33591 assessed as inhibition of bacterial growth at 50 uM measured after 48 hrs by agar well diffusion method; details: read-out: IZ
Method in brief: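 Agar well diffusion on Mueller Hinton agar seeded with bacteria at 0.5 McFarland. […] Incubated 48 h at 37 °C aerobically; zone of inhibition diameter (mm) measured. Triplicate.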

Enterococcus faecalis [11] = experiment: Antibacterial activity against Enterococcus faecalis MTCC 439 assessed as inhibition of bacterial growth at 50 uM measured after 48 hrs by agar well diffusion method; details: read-out: IZ
Enterobacter cloacae = experiment: Antibacterial activity against clinically isolated Enterobacter cloacae RBRJ017 assessed as inhibition of bacterial growth at 50 uM measured after 48 hrs by agar well diffusion method; details: read-out: IZ
Staphylococcus aureus [12] = experiment: Antibacterial activity against Staphylococcus aureus MTCC 740 assessed as inhibition of bacterial growth at 50 uM measured after 48 hrs by agar well diffusion method; details: read-out: IZ
Klebsiella pneumoniae [13] = experiment: Antibacterial activity against Klebsiella pneumoniae MTCC 109 assessed as inhibition of bacterial growth at 50 uM measured after 48 hrs by agar well diffusion method; details: read-out: IZ
Acinetobacter baumannii = experiment: Antibacterial activity against clinically isolated Acinetobacter baumannii RBRJ027 assessed as inhibition of bacterial growth at 50 uM measured after 48 hrs by agar well diffusion method; details: read-out: IZ
Staphylococcus aureus [14] = experiment: Antibacterial activity against Staphylococcus aureus MTCC 740 assessed as inhibition of bacterial growth measured after 48 hrs by broth microdilution method
Staphylococcus aureus [15] = experiment: Bactericidal activity against Staphylococcus aureus MTCC 740 assessed as inhibition of bacterial growth measured after 48 hrs by agar plate method
Method in brief: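 MBC: aliquots from microdilution wells without colour change subcultured on drug-free Mueller Hinton agar, 48 h at 37 °C aerobically. MBC is the lowest concentration with no visible growth. Triplicate.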

Cc1ccc(C(C)C)c(OCc2cn(CCN3C(=O)C(=O)c4cc(Cl)ccc43)nn2)c1
zone of inhibition at 50 µM (Staphylococcus aureus [1]): 14.3 mm | zone of inhibition at 50 µM [2]: 16.2 mm | zone of inhibition at 50 µM (Escherichia coli [3]): 13.1 mm | zone of inhibition at 50 µM (Escherichia coli [4]): 13.6 mm | zone of inhibition at 50 µM (Staphylococcus aureus [5]): 19.6 mm | zone of inhibition at 50 µM (Enterococcus faecalis [6]): 15.2 mm | zone of inhibition at 50 µM (Klebsiella pneumoniae [7]): 15.2 mm | zone of inhibition at 50 µM (Pseudomonas aeruginosa): 14.1 mm | zone of inhibition at 50 µM (Klebsiella pneumoniae [8]): 13.6 mm | zone of inhibition at 50 µM (Escherichia coli [9]): 13.2 mm | zone of inhibition at 50 µM (Staphylococcus aureus [10]): 14.6 mm | zone of inhibition at 50 µM (Enterococcus faecalis [11]): 11.2 mm | zone of inhibition at 50 µM (Enterobacter cloacae): 14.2 mm | zone of inhibition at 50 µM (Staphylococcus aureus [12]): 19.3 mm | zone of inhibition at 50 µM (Klebsiella pneumoniae [13]): 15.1 mm | zone of inhibition at 50 µM (Acinetobacter baumannii): 12 mm

Cc1ccc(C(C)C)c(OCc2cn(CCCCN3C(=O)C(=O)c4cc(I)ccc43)nn2)c1
zone of inhibition at 50 µM (Staphylococcus aureus [1]): 13.5 mm | zone of inhibition at 50 µM [2]: 13.5 mm | zone of inhibition at 50 µM (Escherichia coli [3]): 10.9 mm | zone of inhibition at 50 µM (Escherichia coli [4]): 10.2 mm | zone of inhibition at 50 µM (Staphylococcus aureus [5]): 11.9 mm | zone of inhibition at 50 µM (Enterococcus faecalis [6]): 11.2 mm | zone of inhibition at 50 µM (Klebsiella pneumoniae [7]): 10.7 mm | zone of inhibition at 50 µM (Pseudomonas aeruginosa): 10.6 mm | zone of inhibition at 50 µM (Klebsiella pneumoniae [8]): 10.1 mm | zone of inhibition at 50 µM (Escherichia coli [9]): 10.4 mm | zone of inhibition at 50 µM (Staphylococcus aureus [10]): 14 mm | zone of inhibition at 50 µM (Enterococcus faecalis [11]): 10.1 mm | zone of inhibition at 50 µM (Enterobacter cloacae): 10.2 mm | zone of inhibition at 50 µM (Staphylococcus aureus [12]): 16.9 mm | zone of inhibition at 50 µM (Klebsiella pneumoniae [13]): 12.2 mm | zone of inhibition at 50 µM (Acinetobacter baumannii): 10.1 mm

Cc1ccc(C(C)C)c(OCc2cn(CCCCN3C(=O)C(=O)c4cc(Cl)ccc43)nn2)c1
zone of inhibition at 50 µM (Staphylococcus aureus [1]): 14.2 mm | zone of inhibition at 50 µM [2]: 14.3 mm | zone of inhibition at 50 µM (Escherichia coli [3]): 11.4 mm | zone of inhibition at 50 µM (Escherichia coli [4]): 10.3 mm | zone of inhibition at 50 µM (Staphylococcus aureus [5]): 12.6 mm | zone of inhibition at 50 µM (Enterococcus faecalis [6]): 13.4 mm | zone of inhibition at 50 µM (Klebsiella pneumoniae [7]): 12.3 mm | zone of inhibition at 50 µM (Pseudomonas aeruginosa): 12.4 mm | zone of inhibition at 50 µM (Klebsiella pneumoniae [8]): 10.3 mm | zone of inhibition at 50 µM (Escherichia coli [9]): 12.3 mm | zone of inhibition at 50 µM (Staphylococcus aureus [10]): 13.6 mm | zone of inhibition at 50 µM (Enterococcus faecalis [11]): 11.2 mm | zone of inhibition at 50 µM (Enterobacter cloacae): 11.5 mm | zone of inhibition at 50 µM (Staphylococcus aureus [12]): 18.4 mm | zone of inhibition at 50 µM (Klebsiella pneumoniae [13]): 13.2 mm | zone of inhibition at 50 µM (Acinetobacter baumannii): 11.1 mm

Cc1ccc(C(C)C)c(OCc2cn(CCCCN3C(=O)C(=O)c4cc(C)ccc43)nn2)c1
zone of inhibition at 50 µM (Staphylococcus aureus [1]): 15.8 mm | zone of inhibition at 50 µM [2]: 11.4 mm | zone of inhibition at 50 µM (Escherichia coli [3]): 11.4 mm | zone of inhibition at 50 µM (Escherichia coli [4]): 15.5 mm | zone of inhibition at 50 µM (Staphylococcus aureus [5]): 14.6 mm | zone of inhibition at 50 µM (Enterococcus faecalis [6]): 15.3 mm | zone of inhibition at 50 µM (Klebsiella pneumoniae [7]): 13.2 mm | zone of inhibition at 50 µM (Pseudomonas aeruginosa): 12.9 mm | zone of inhibition at 50 µM (Klebsiella pneumoniae [8]): 12.2 mm | zone of inhibition at 50 µM (Escherichia coli [9]): 13.1 mm | zone of inhibition at 50 µM (Staphylococcus aureus [10]): 14.2 mm | zone of inhibition at 50 µM (Enterococcus faecalis [11]): 12.4 mm | zone of inhibition at 50 µM (Enterobacter cloacae): 11.6 mm | zone of inhibition at 50 µM (Staphylococcus aureus [12]): 19.5 mm | zone of inhibition at 50 µM (Klebsiella pneumoniae [13]): 15.4 mm | zone of inhibition at 50 µM (Acinetobacter baumannii): 10.4 mm

Cc1ccc(C(C)C)c(OCc2cn(CCN3C(=O)C(=O)c4cc(I)ccc43)nn2)c1
zone of inhibition at 50 µM (Staphylococcus aureus [1]): 13.2 mm | zone of inhibition at 50 µM [2]: 13.4 mm | zone of inhibition at 50 µM (Escherichia coli [3]): 11.3 mm | zone of inhibition at 50 µM (Escherichia coli [4]): 11.3 mm | zone of inhibition at 50 µM (Staphylococcus aureus [5]): 14.1 mm | zone of inhibition at 50 µM (Enterococcus faecalis [6]): 12.9 mm | zone of inhibition at 50 µM (Klebsiella pneumoniae [7]): 11.6 mm | zone of inhibition at 50 µM (Pseudomonas aeruginosa): 10.4 mm | zone of inhibition at 50 µM (Klebsiella pneumoniae [8]): 12.2 mm | zone of inhibition at 50 µM (Escherichia coli [9]): 10.3 mm | zone of inhibition at 50 µM (Staphylococcus aureus [10]): 13.1 mm | zone of inhibition at 50 µM (Enterococcus faecalis [11]): 12.2 mm | zone of inhibition at 50 µM (Enterobacter cloacae): 13.1 mm | zone of inhibition at 50 µM (Staphylococcus aureus [12]): 15.2 mm | zone of inhibition at 50 µM (Klebsiella pneumoniae [13]): 12.7 mm | zone of inhibition at 50 µM (Acinetobacter baumannii): 12.1 mm

Cc1ccc(C(C)C)c(OCc2cn(CCN3C(=O)C(=O)c4cc(F)ccc43)nn2)c1
MIC (Staphylococcus aureus [14]): 62.5 µM (≈ 26.4 µg/mL) | zone of inhibition at 50 µM (Staphylococcus aureus [1]): 16.6 mm | zone of inhibition at 50 µM [2]: 17.3 mm | zone of inhibition at 50 µM (Escherichia coli [3]): 14.2 mm | zone of inhibition at 50 µM (Escherichia coli [4]): 13.3 mm | zone of inhibition at 50 µM (Staphylococcus aureus [5]): 19.2 mm | zone of inhibition at 50 µM (Enterococcus faecalis [6]): 19.3 mm | MBC (Staphylococcus aureus [15]): 125 µM (≈ 52.8 µg/mL) | zone of inhibition at 50 µM (Klebsiella pneumoniae [7]): 14.2 mm | zone of inhibition at 50 µM (Pseudomonas aeruginosa): 14.2 mm | zone of inhibition at 50 µM (Klebsiella pneumoniae [8]): 13.2 mm | zone of inhibition at 50 µM (Escherichia coli [9]): 14.3 mm | zone of inhibition at 50 µM (Staphylococcus aureus [10]): 15.3 mm | zone of inhibition at 50 µM (Enterococcus faecalis [11]): 15.1 mm | zone of inhibition at 50 µM (Enterobacter cloacae): 14.2 mm | zone of inhibition at 50 µM (Staphylococcus aureus [12]): 20.3 mm | zone of inhibition at 50 µM (Klebsiella pneumoniae [13]): 15.2 mm | zone of inhibition at 50 µM (Acinetobacter baumannii): 11.9 mm
